# Sampled rows, rich in hits. Any-hit rate of the full collection: about 3.8%.
# KCNQ1 inh – blocks the human KCNQ1 potassium channel | CHO-K1 KCNQ1, FluxOR thallium flux fluorescence; stronger effect = higher value | P51787 | 1.3% of 310,000 active | B-score at 10 µM;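 active means compounds whose thallium flux B-score, printed positive for inhibition, exceeds three library SD while starting fluorescence stays within three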;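 further: channel opened by potassium depolarization with thallium stimulus after 20 min compound exposure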
# hERG protect – shields human hERG channel from block by proarrhythmic agents; CHO-hERG, FluxOR thallium flux, dofetilide IC70 present; activation (rescue from dofetilide block), less the hit threshold, % at 10 µM; AID 1511; 0.51% of 310,000 active; Q12809;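 active means activation above the mean of controls blocked by dofetilide plus 5 SD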;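 further: thallium influx through hERG after potassium depolarization seen as dye fluorescence rise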
# KCNK3 inh – human KCNK3 channel inhibition, primary screen. O14649. CHO-KCNK3 thallium flux, FluxOR fluorescence; stronger effect = lower value. B-score at 10 µM. 0.84% of 340,000 active. AID 602410;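 active means B-score under library mean minus 4 SD, starting fluorescence ratio at most library mean plus 5 SD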;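 further: more negative B-score means stronger inhibition of thallium flux through KCNK3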
# KCNK9 block – blocks the human KCNK9 two-pore domain potassium channel; 1.2% of 310,000 active; HEK293 KCNK9, FluxOR thallium flux fluorescence; stronger effect = lower value; B-score at 10 µM;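 active means ratio B-score over 3 SD below the library mean, with starting fluorescence within 5 SD of its mean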;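 further: negative B-score means less thallium flux so channel inhibition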
# Kir21 block – inhibitors of mouse Kir2.1 inward-rectifier potassium channel. P35561. HEK293-Kir2.1, FluxOR thallium flux fluorescence; stronger effect = lower value. B-score at 10 µM. 0.85% of 310,000 active;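 active means fluorescence ratio B-score at or below minus 3 SD of library scores, with starting-brightness B-score within 2 SD, cut at about -4.2 in these data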;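 further: channel flux triggered by added potassium and thallium sulfate stimulus; B-score of peak minus minimum fluorescence over baseline after thallium stimulus; more negative B-score means stronger Kir2.1 block with less thallium influx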
# KCNQ1 pot – human KCNQ1 channel potentiation or activation; B-score at 10 µM; AID 2648; 0.35% of 310,000 active; CHO-K1 KCNQ1, thallium flux FluxOR fluorescence; stronger effect = higher value;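 active means fluorescence ratio B-score, a plate-corrected score, at least three library SD, with initial intensity B-score within 5 SD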
#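 assay system = KCNQ1-transfected CHO-K1 cells | medium = assay buffer with matched DMSO | probe or stimulus = depolarizing K+/Tl+ stimulus, K2SO4 and Tl2SO4 each 12.5 mM in 5x stock | dosing = single dose | incubation = dye 90 min, compound 20 min, room temperature | detection = kinetic FluxOR fluorescence, 10 s baseline plus 110 s post-stimulus | evaluation = ratio B score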
# KCNK3 inh conf – human KCNK3 channel inhibition, confirmation assay; 99% of 2,400 active; shares compounds with KCNK3 inh; AID 651638; CHO-KCNK3 thallium flux, FluxOR fluorescence; 0% buffer, 100% carvedilol maximal block; ratio percent of control, % at 10 µM;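 active means ratio percent of control, averaged over triplicates, above buffer control mean plus 5 SD, cut at about 64% in these data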;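 further: ratio is the fluorescence rise from min to max over baseline after thallium stimulus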
# KCNK3 uninduced – activity in cells without induced KCNK3 expression; thallium flux ratio (lower = more inhibition) at 10 µM; non-induced KCNK3 parental cells, FluxOR thallium flux; stronger effect = lower value; 40% of 2,400 active; shares compounds with KCNK3 inh;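 active means thallium flux ratio, averaged over three wells, more than 5 SD below the buffer control mean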;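 further: host cells are CHO cells without KCNK3 induction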
# Hits are given with their value; i = inactive; nt = no result given.
SMILES,KCNQ1 inh,hERG protect,KCNK3 inh,KCNK9 block,Kir21 block,KCNQ1 pot,KCNK3 inh conf,KCNK3 uninduced
COc1cccc(C(=O)C2CCCN(Cc3cnn(C(C)C)c3)C2)c1 (configuration not stated),i,i,i,i,i,i,nt,nt
COc1ccc(CNCCc2ccc(Cl)cc2)c(OC)c1OC,i,i,i,i,i,i,nt,nt
C#C[C@]1(O)CC[C@H]2[C@@H]3CCC4=Cc5nc6nc7ccccc7n6cc5C[C@]4(C)[C@H]3CC[C@@]21C,nt,nt,-15.7,nt,nt,nt,131.7,0.119
CCC(C(=O)N1CCC2(CC1)OCCO2)n1c2ccccc2c2nc(=O)cc(C)n21 (configuration not stated),i,i,-10.3,i,i,i,89.7,i
CN(C)S(=O)(=O)c1cc(NC(=O)C[N+]23CCN(CC2)CC3)ccc1Cl,i,i,i,i,i,i,nt,nt

# From PubChem
